Results on four compounds are retold here after ChEMBL document CHEMBL4393661, “PRODRUGS FOR NITROREDUCTASE BASED CANCER THERAPY- 2: Novel amide/Ntr combinations targeting PC3 cancer cells” (Eur J Med Chem, 2019).

The test system of data set [1] is PC-3. The data set is described as follows: Cytotoxicity in human PC3 cells assessed as reduction in cell viability at 180 nM measured after 48 hrs by SRB assay. The class given is cell-based. As to conditions: pc-3, 48 h, 0.18 µM. The procedure, abridged:
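They were exposed for 48 h to prodrug alone at 180 nM final, without enzyme or NADH, with 25 mM Tris-HCl as vehicle control. Cells were fixed with 12.5% TCA for 1 h at 4 °C, stained with 0.4% SRB and read at 492 nm as % cell survival, in triplicate.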

Data set [2] is described as follows: Cytotoxicity against human PC3 cells assessed as cell viability at 9 to 150 uM measured after 48 hrs by MTT assay relative to control. The class given is cell-based, PC-3. The following applies: read-out: Activity. The procedure, abridged: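 They were treated for 48 h at 9, 18, 39, 78 and 150 µM, with 1% DMSO as vehicle control. Viability was read by MTT at 550 nm.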

The target of data set [3] is T1, Staphylococcus saprophyticus nitroreductase (Staphylococcus saprophyticus subsp. saprophyticus (strain ATCC 15305 / DSM20229 / NCIMB 8711 / NCTC 7292 / S-41), UniProt Q4A0P1).
T1 sequence (Q4A0P1 whole entry): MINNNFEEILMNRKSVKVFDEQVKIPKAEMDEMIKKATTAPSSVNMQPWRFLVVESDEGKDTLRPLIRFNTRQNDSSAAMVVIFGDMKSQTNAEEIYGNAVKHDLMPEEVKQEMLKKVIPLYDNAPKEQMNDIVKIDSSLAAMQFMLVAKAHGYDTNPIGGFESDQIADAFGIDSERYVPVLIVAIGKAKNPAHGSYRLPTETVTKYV
The data set is described as follows: Substrate activity at Staphylococcus saprophyticus nitroreductase expressed in Escherichia coli assessed as half life […] at 150 uM by HPLC analysis (0 to 5 mins at 20 % ACN, 15 to 22 min at 80% ACN, 27-32 AT 20% ACN). Type of data set: ADME.

The target in data set [4] is T2, Putative nitroreductase (Staphylococcus saprophyticus subsp. saprophyticus (strain ATCC 15305 / DSM20229 / NCIMB 8711 / NCTC 7292 / S-41), UniProt Q4A0P1).
T2 sequence (Q4A0P1 whole entry): T1 sequence (Q4A0P1 whole entry)
The data set is described as follows: Substrate activity at Staphylococcus saprophyticus nitroreductase expressed in Escherichia coli assessed as retention time […] at 150 uM by HPLC analysis (0 to 5 mins at 20 % ACN, 15 to 22 min at 80% ACN, 27-32 AT 20% ACN). Type of data set: ADME.

Data set [5] can be described thus: Cytotoxicity against human HUVEC cells assessed as cell viability at 9 to 150 uM measured after 48 hrs by MTT assay relative to control. Type of data set: cell-based. As to conditions: read-out: Activity. The procedure, abridged: (§1)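 Hep3B and HUVEC cells were grown in high-glucose medium with 10% heat-inactivated FBS and 2 mM glutamine at 37 °C in 5% CO2. Cells were seeded at 5x10^4 per well and left 24 h to attach. They were then exposed for 48 h to 150, 75, 39, 19 and 9 µM, with 1% DMSO as vehicle control. Viability was read by MTT at 550 nm as (OD sample/OD control)×100.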

The test system of data set [6] is PC-3. The data set is described as follows: Cytotoxicity against human PC3 cells assessed as reduction in cell viability measured after 48 hrs in presence of Staphylococcus saprophyticus nitroreductase and NADH by SRB assay. The class given is cell-based. As to conditions: PC-3, 48 h. In a few lines:
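Prodrug at 180, 18 or 1.8 nM was premixed with Ssap-NtrB (31 µg/mL final) and NADH (600 µM final; 900 µM for CB1954) in 25 mM Tris-HCl pH 7.5, then added for 48 h under aerobic conditions. Cells were fixed with 12.5% TCA, stained with SRB and read at 492 nm, in triplicate.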

Data set [7] is described as follows: Cytotoxicity against human Hep3B cells assessed as cell viability at 9 to 150 uM measured after 48 hrs by MTT assay relative to control. The class given is cell-based, Hep 3B2. The following applies: read-out: Activity. In a few lines: as §1
For data set [8], the target named is T2, Putative nitroreductase. The data set is described as follows: Substrate activity at Staphylococcus saprophyticus nitroreductase expressed in Escherichia coli assessed as retention time in the presence of NADPH at 100 uM by HPLC analysis (0 to 5 mins at 20% ACN, 25 to 35 min at 80% ACN, 40 to 45 min at 20% ACN). The class given is ADME.
For data set [9], the target named is T2, Putative nitroreductase. The data set is described as follows: Prodrug conversion assessed Staphylococcus saprophyticus nitroreductase expressed in Escherichia coli-mediated PP (4-(hydroxyamino)phenyl)(piperidin-1-yl)methanone metabolite formation by measuring retention time of metabolite at 100 uM incubated for 15 mins by HPLC analysis. The class given is ADME. As to conditions: 0.25 h. The procedure, abridged: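 Recombinant Ssap-NtrB, Ni-column purified, was used at 2.5 µg/mL. Substrate at 100 µM was reacted with 200 µM NADH in 25 mM Tris/Cl pH 7.5 with 10% DMSO at 25 °C for 15 min. The reaction was stopped 1:1 with cold acetonitrile and run on C18 RP-HPLC at 1 mL/min with a 20–80% ACN gradient. Peaks were detected at 254 and 340 nm.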

A short description of data set [10]: Solubility of the compound in 15% DMSO. The class given is physicochemical.
Data set [11] concerns the target T2, Putative nitroreductase. The data set is described as follows: Prodrug conversion assessed Staphylococcus saprophyticus nitroreductase expressed in Escherichia coli-mediated (4-aminophenyl)(piperidin-1-yl)methanone metabolite formation by measuring retention time in presence of FDH cofactor regeneration system at 100 uM by HPLC analysis. Type of data set: ADME. The procedure, abridged: (§2)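 This was a coupled regeneration reaction: 100 µM substrate in Tris/Cl pH 7.5 with 5–15% DMSO, plus 100 µM NADH, 10 µM NAD+, 0.1 mg/mL BSA, 200 µM sodium formate, 30 µg/mL Ssap-NtrB and 30 µg/mL Candida methylica FDH, at 25 °C. Aliquots were taken over time, quenched 1:1 with cold acetonitrile and analysed by C18 HPLC using program II (20→80→20% ACN). Peak areas were read at 254 and 340 nm.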

Data set [12] deals with T2, Putative nitroreductase. The data set is described as follows: Substrate activity at Staphylococcus saprophyticus nitroreductase expressed in Escherichia coli assessed as retention time […] at 100 uM by HPLC analysis (0 to 5 mins at 20 % ACN, 15 to 22 min at 80% ACN, 27-32 AT 20% ACN). Type of data set: ADME.
Data set [13] has as its target T1, Staphylococcus saprophyticus nitroreductase. The data set is described as follows: Substrate activity at Staphylococcus saprophyticus nitroreductase expressed in Escherichia coli assessed as half life […] at 100 uM by HPLC analysis (0 to 5 mins at 20 % ACN, 15 to 22 min at 80% ACN, 27-32 AT 20% ACN). The class given is ADME.
Data set [14] has as its target T2, Putative nitroreductase. The data set is described as follows: Prodrug conversion assessed Staphylococcus saprophyticus nitroreductase expressed in Escherichia coli-mediated PP (4-(hydroxyamino)phenyl)(piperidin-1-yl)methanone metabolite formation by measuring retention time in presence of FDH cofactor regeneration system at 100 uM by HPLC analysis. Type of data set: ADME. The procedure, abridged:
as §2

Data set [15] concerns the target T1, Staphylococcus saprophyticus nitroreductase. The data set is described as follows: Substrate activity at Staphylococcus saprophyticus nitroreductase expressed in Escherichia coli assessed as half life […] at 100 uM by HPLC analysis (0 to 5 mins at 20% ACN, 25 to 35 min at 80% ACN, 40 to 45 min at 20% ACN). Type of data set: ADME.
Data set [16] deals with T3, Oxygen-insensitive NAD(P)H nitroreductase (Escherichia coli K-12, UniProt P38489).
T3 sequence (P38489 whole entry): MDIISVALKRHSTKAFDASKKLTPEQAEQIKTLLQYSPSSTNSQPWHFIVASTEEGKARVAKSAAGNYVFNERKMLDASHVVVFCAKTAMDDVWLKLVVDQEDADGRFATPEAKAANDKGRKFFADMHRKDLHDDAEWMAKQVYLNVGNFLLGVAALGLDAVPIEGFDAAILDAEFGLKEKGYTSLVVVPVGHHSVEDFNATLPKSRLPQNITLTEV
The data set is described as follows: Substrate activity at Escherichia coli nitroreductase nfsB assessed as ratio of Kcat/Km up to 80 mM using NADH as cofactor relative to CB1954/NfsB. The class given is ADME.

Bounds are passed on as bounds.

On to `CC(=O)Nc1cc([N+](=O)[O-])cc([N+](=O)[O-])c1`, for which the Activity result in the data set with PC-3 [1] is recorded as “Non-Toxic”. In addition, the viability at 48 h, up to 150 µM in [2], in [5] and in data set [7] was more than 80% each time. Also, the half-life in data set [3] was less than 6 min. Also, the Retention_time on Putative nitroreductase [4] is 14.4 min. In addition, the IC50 in the data set on PC-3 [6] was determined as 10.7 µM.

In the case of `O=C(c1ccc([N+](=O)[O-])cc1)N1CCCCC1`, the Activity entry in the data set with PC-3 [1] is “Non-Toxic”. Moreover, the Retention_time at Putative nitroreductase [8] worked out at 17.81 min; at Putative nitroreductase [9] it was 15.99 min; at Putative nitroreductase [11], 22.3 min; on Putative nitroreductase [12] it was 18.22 min; at Putative nitroreductase [14], 14 min. The viability at 48 h, up to 150 µM in data set [2], in [5] and in data set [7] was more than 80% each time. Also, the solubility result in [10] is reported as “Soluble”. Moreover, the half-life in data set [13] is less than 90 min. Also, the IC50 with PC-3 [6] amounted to 0.00181 µM. Moreover, in data set [15], the half-life at 100 µM is less than 1.2 min.

For `CS(=O)(=O)OCCN(CCBr)c1c(C(=O)NCCO)cc([N+](=O)[O-])cc1[N+](=O)[O-]`, the “fold change (FC)” value in data set [16] is 2.32.

Regarding `O=C(c1ccc(NO)cc1)N1CCCCC1`, the Retention_time at Putative nitroreductase [9] is given as 15.99 min; on Putative nitroreductase [11], 22.3 min; on Putative nitroreductase [14] it was 14 min.
